Experimental data from ChEMBL document CHEMBL4765491, “Discovery of Potent and Selective Methylenephosphonic Acid CD73 Inhibitors” (J Med Chem, 2021).

Key:
[1] = biological target: 5'-nucleotidase (Homo sapiens, UniProt P21589); test: Inhibition of CD73 in human SK-OV-3 cells incubated for 60 mins before addition of AMP and further incubated for 60 mins by colorimetric assay; assay type: cell-based
[2] = biological target: T1, 5'-nucleotidase (Mus musculus, UniProt Q61503); test: Inhibition of soluble mouse CD73 incubated for 60 mins before addition of AMP and further incubated for 60 mins by colorimetric assay
T1 sequence (Q61503 whole entry): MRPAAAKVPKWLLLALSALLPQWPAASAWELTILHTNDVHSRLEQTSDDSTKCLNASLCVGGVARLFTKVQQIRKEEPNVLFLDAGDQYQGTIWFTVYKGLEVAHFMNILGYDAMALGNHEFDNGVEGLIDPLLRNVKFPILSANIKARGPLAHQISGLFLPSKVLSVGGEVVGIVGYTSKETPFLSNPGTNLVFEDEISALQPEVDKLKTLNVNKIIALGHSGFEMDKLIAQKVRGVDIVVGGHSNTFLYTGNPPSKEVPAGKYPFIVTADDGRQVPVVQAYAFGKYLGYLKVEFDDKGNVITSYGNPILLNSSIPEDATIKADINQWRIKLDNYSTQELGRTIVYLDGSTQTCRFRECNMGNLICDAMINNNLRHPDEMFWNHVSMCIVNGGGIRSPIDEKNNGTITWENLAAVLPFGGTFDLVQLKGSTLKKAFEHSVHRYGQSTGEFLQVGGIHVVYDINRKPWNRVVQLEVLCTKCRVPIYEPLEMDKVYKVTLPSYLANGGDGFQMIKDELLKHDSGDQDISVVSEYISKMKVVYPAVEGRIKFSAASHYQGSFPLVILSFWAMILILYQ

[3] = biological target: T2, Ectonucleoside triphosphate diphosphohydrolase 2 (Homo sapiens, UniProt Q9Y5L3); test: Inhibition of human NTPDase-2 expressed in CHO-K1 cells in presence of DNA/LTX mixture; assay type: cell-based
T2 sequence (Q9Y5L3 whole entry): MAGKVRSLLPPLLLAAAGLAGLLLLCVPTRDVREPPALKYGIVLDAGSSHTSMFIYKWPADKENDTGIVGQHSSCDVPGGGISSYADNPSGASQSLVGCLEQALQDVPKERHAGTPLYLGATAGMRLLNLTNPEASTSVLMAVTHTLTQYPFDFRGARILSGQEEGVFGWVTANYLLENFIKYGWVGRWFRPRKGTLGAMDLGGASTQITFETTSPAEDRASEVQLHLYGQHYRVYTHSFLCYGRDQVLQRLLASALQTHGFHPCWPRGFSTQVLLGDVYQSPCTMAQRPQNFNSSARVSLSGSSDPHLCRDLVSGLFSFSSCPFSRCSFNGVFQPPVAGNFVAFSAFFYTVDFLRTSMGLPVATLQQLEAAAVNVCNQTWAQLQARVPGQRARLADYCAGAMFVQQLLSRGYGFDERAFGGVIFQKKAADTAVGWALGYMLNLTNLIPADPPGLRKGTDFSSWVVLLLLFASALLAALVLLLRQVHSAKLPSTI
In short: (§1)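 CHO-K1 cells transfected overnight (Lipofectamine LTX) with NTPDase2, 3 or 8 plasmid, then harvested into HEPES pH 7.4 buffer. 10,000 cells/well, 2% DMSO, 16-point 1:3 compound dilutions (final 10–0 μM), 1 h preincubation at 37 °C. ATP added at 25 (NTPDase2), 15 (NTPDase3) or 30 μM (NTPDase8), 50 min at 37 °C. Phosphate read with PiColorLock Gold at 620 nm.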

[4] = biological target: T3, Ectonucleoside triphosphate diphosphohydrolase 3 (Homo sapiens, UniProt O75355); test: Inhibition of human NTPDase-3 expressed in CHO-K1 cells in presence of DNA/LTX mixture; assay type: cell-based; in short: as §1
T3 sequence (O75355 whole entry): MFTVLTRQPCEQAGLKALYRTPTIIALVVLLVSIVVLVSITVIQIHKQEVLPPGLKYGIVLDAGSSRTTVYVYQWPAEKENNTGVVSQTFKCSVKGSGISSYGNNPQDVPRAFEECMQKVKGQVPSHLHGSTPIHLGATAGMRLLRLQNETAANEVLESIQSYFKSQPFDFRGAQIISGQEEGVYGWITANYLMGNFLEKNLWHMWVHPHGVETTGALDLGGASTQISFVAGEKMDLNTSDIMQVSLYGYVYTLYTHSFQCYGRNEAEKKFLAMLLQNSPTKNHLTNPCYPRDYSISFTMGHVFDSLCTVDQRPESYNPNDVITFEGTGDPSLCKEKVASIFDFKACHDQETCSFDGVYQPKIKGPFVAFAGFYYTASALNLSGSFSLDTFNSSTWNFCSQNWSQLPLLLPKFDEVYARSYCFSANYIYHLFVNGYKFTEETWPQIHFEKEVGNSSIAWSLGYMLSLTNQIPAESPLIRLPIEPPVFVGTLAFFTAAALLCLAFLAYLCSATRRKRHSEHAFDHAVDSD

[5] = biological target: T4, Ectonucleoside triphosphate diphosphohydrolase 8 (Homo sapiens, UniProt Q5MY95); test: Inhibition of human NTPDase-8 expressed in CHO-K1 cells in presence of DNA/LTX mixture; assay type: cell-based; in short: as §1
T4 sequence (Q5MY95 whole entry): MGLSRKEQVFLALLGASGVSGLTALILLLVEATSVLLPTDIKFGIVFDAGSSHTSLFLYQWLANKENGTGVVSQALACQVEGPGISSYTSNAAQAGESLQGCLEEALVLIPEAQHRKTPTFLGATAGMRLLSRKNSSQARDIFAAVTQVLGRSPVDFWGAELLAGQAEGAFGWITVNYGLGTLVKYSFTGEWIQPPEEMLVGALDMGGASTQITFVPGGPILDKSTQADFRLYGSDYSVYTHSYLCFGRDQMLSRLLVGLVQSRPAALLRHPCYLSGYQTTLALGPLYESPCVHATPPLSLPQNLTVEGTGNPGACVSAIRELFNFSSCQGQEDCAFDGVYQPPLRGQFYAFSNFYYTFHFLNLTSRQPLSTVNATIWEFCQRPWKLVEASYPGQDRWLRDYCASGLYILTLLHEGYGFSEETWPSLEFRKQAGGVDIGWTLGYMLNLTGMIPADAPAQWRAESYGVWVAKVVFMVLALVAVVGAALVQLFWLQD

[6] = Stability in human hepatocytes; assay type: ADME, cell-based, Hepatocyte
[7] = Clearance in Sprague-Dawley rat at 0.25 to 0.5 mg/kg, iv measured up to 24 hrs by LC-MS/MS analysis; assay type: ADME, organism-based; details: in vivo, dose 0.25-0.5 mg/kg
In short: (§2)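 Male SD rats (0.27–0.30 kg), acclimated. Single IV bolus via femoral vein at 0.25 or 0.5 mg/kg in 31.6% DMA/36.8% ethanol/31.6% PEG. Jugular blood at predose, 5, 15, 30 min, 1, 2, 4, 6, 8, 24 h, collected into K2-EDTA; plasma spun at 4 °C, stored −80 °C until analysis.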

[8] = Half life in Sprague-Dawley rat at 0.25 to 0.5 mg/kg, iv measured up to 24 hrs by LC-MS/MS analysis; assay type: ADME, organism-based; details: in vivo, dose 0.25-0.5 mg/kg; in short: as §2

Chain of 5'-nucleotidase (Homo sapiens, UniProt P21589) (P21589 whole entry): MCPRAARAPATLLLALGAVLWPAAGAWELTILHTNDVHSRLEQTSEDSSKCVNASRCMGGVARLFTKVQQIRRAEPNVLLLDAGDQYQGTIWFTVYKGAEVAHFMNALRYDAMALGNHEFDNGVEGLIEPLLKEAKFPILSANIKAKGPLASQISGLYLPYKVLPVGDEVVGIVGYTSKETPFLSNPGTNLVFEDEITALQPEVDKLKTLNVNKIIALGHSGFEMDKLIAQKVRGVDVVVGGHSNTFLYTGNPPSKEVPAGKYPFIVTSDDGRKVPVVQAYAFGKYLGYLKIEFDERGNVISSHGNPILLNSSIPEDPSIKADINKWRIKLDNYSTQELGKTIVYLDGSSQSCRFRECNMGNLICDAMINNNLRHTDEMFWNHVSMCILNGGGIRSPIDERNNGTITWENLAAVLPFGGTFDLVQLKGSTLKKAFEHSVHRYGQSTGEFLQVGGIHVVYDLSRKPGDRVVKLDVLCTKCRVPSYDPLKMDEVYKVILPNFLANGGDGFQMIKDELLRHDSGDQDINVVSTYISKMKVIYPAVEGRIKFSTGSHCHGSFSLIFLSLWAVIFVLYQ

IC50 [1]: 0.55 nM
IC50 [2]: 3 nM
IC50 [3]: > 10000 nM
IC50 [4]: > 10000 nM
IC50 [5]: > 10000 nM
Stabilty [6]: Stable
clearance [7]: 2.17 mL/min/kg
half-life [8]: 1.2 h
Compound: O=P(O)(O)COC[C@H]1O[C@@H](n2ncc3c(NC4CCCC4)nc(Cl)nc32)[C@H](O)[C@@H]1O
